From PubChem BioAssay
CYP2C9 inh: blockers of cytochrome P450 2C9 activity – biochemical, luminescence, ADME assay, primary screen; 20% of 96,000 active; CYP2C9 Supersomes, luciferin-H conversion; inhibition, % at 5 µM; AID 777, 2007; P11712;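 active means blocking of liver enzyme CYP2C9 beyond about 50% at 5 µM, limit read from the data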
Target sequence (P11712 whole entry, looked up): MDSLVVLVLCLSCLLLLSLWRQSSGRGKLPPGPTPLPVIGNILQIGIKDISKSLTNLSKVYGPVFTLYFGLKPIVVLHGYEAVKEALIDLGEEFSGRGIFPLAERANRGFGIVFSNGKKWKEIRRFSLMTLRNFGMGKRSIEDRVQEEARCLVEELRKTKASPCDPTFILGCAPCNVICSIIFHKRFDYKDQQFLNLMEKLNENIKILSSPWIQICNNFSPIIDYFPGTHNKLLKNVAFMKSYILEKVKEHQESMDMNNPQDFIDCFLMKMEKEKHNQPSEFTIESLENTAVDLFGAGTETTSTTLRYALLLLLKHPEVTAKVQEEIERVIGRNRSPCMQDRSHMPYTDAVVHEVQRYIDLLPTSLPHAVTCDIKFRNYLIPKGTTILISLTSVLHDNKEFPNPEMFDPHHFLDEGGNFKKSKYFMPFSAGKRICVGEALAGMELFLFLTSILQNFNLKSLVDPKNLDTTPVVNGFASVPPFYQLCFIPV
Ecoli WT expand: growth inhibitors of wild-type E. coli, primary screen, strain BW25113, expanded library, OD600; OD600 absorbance; growth inhibition, % at 100 µM; 0.15% of 98,000 active;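 active means growth inhibition above about 50% at one test dose, limit read from the data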;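 further: growth measured after 20 h incubation at 37 °C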
CYP2C9 act: human CYP2C9 activators, primary screen, biochemical, luminescence | recombinant CYP2C9, luciferin-H conversion; hits give high values; factor 1 = untreated enzyme, 0 = blocked | activation factor at 5 µM | 1.4% of 96,000 active;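 active means activation factor of 2 or more for CYP2C9 at a 5 µM dose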;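 further: 0 = sulfaphenazole-blocked wells and 1 = vehicle-only wells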
CYP2C19 inhib: blockers of cytochrome P450 2C19 activity – biochemical, luminescence, ADME assay, primary screen; 21% of 96,000 active; AID 778, 2007; CYP2C19 Supersomes, luciferin-H EGE luminescence, 30 min; inhibition, % at 5 µM; P33261;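 active means CYP2C19 inhibition above a set limit at 5 µM in the primary screen, cut at about 50% in these data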;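 further: plate controls were negative control wells for no effect and 2.5 mM tranylcypromine positive control for full effect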
tolC growth inh: growth inhibitors of E. coli tolC mutant, primary screen, strain BW25113 ΔtolC::kan, 384-well. OD615. growth inhibition, % at 10 µM (by protocol). 2.2% of 65,000 active;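 active means growth inhibition at or above a cutoff equal to the mean over every tested compound plus 3 SD, cut at about 60% in these data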;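 further: growth measured after 20 h incubation at 37 °C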
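signal = optical density read at 615 nm | test system = E. coli ΔtolC::kan strain BW25113 | timing = 20 h compound exposure of bacteria at 37 °C | buffer or medium = LB medium plus 50 µg/mL kanamycin | compound dosing = 10 µM final, single dose | evaluation = % inhibition of E. coli growth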
CYP2C19 activ: human CYP2C19 activators, primary screen, biochemical, luminescence. recombinant CYP2C19, luciferin-H EGE luminescence; hits give high values; 0 = fully inhibited enzyme, 1 = untreated enzyme. Cytochrome P450 2C19 (Homo sapiens), P33261. AID 1025, 2008. activation factor at 5 µM. 96,000 tested, under 10 active;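 active means activation factor of at least 2 at 5 µM in the primary screen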;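 further: 0 = wells with 2.5 mM tranylcypromine and 1 = vehicle-only wells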
Active calls of the source: *. Shown are actives, neighbours in structure and some others; about 29% of the full set was active somewhere.

What do the screens show for `Cc1cc(N2CCCC2)ccc1/C=N/n1cnnc1`?
CYP2C9 inh: 86.1*; Ecoli WT expand: 3.0; CYP2C9 act: 0.1; CYP2C19 inhib: 99.0*; tolC growth inh: 5.0; CYP2C19 activ: 0

How did N#C/C(C(=O)NCc1ccccc1)=C1\SC(CCO)C(=O)N1c1ccccc1 (stereo not given) do in these assays?
Ecoli WT expand: -3.0; tolC growth inh: 8.9

What do the screens show for `Cc1ccc(Cn2nnc3c(=O)[nH]c(C(=O)NCc4ccco4)nc32)cc1`?
CYP2C9 inh: 4.1; Ecoli WT expand: -11.0; CYP2C9 act: 1; CYP2C19 inhib: 0.9; tolC growth inh: 24.1; CYP2C19 activ: 1

Results for Cc1ccccc1Nc1c(N)c(=O)oc2ccccc12 ?
CYP2C9 inh: 64.9*; Ecoli WT expand: 5.0; CYP2C9 act: 0.4; CYP2C19 inhib: 95.6*; CYP2C19 activ: 0

Results for Cc1nc2c(cc(Oc3ccc(S(=O)(=O)N4CCOCC4)cn3)c3ccsc32)s1 ?
CYP2C9 inh: 90.0*; Ecoli WT expand: -8.0; CYP2C9 act: 0.1; CYP2C19 inhib: 84.2*; tolC growth inh: 14.5; CYP2C19 activ: 0.2

Results for Cc1ccc2cc(C)c3nnc(SCC(=O)Nc4nc5c(s4)CCCC5)n3c2c1C ?
CYP2C9 inh: 50.5*; Ecoli WT expand: -6.0; CYP2C9 act: 0.5; CYP2C19 inhib: 40.3; CYP2C19 activ: 0.6

Results for Cc1nc(SCC(=O)NCCc2ccccc2)c2oc3ccccc3c2n1 ?
CYP2C9 inh: 58.4*; Ecoli WT expand: -2.0; CYP2C9 act: 0.4; CYP2C19 inhib: 64.8*; CYP2C19 activ: 0.4

What do the screens show for `CC(=O)c1cccc(NC(=O)CCS(=O)(=O)c2cccc3nonc23)c1`?
CYP2C9 inh: 11.7; Ecoli WT expand: 6.0; CYP2C9 act: 0.9; CYP2C19 inhib: 22.3; tolC growth inh: -7.7; CYP2C19 activ: 0.8

What do the screens show for `Cc1nc(-c2ccccc2)nc2[nH]c(C(C)C)cc(=O)c12`?
CYP2C9 inh: 80.8*; Ecoli WT expand: 1.0; CYP2C9 act: 0.2; CYP2C19 inhib: 15.1; tolC growth inh: 6.4; CYP2C19 activ: 0.8

How did Cc1ccc(NC(=O)CCN2CCN(C/C=C/c3ccccc3)CC2)cc1C do in these assays?
CYP2C9 inh: -119.2; Ecoli WT expand: 13.0; CYP2C9 act: 2.2*; CYP2C19 inhib: 2.3; tolC growth inh: 12.5; CYP2C19 activ: 1

How did CCc1[nH]nc2c1C(Cc1ccccc1)C(C#N)=C(N)O2 (stereo not given) do in these assays?
CYP2C9 inh: 14.4; Ecoli WT expand: -3.0; CYP2C9 act: 0.9; CYP2C19 inhib: 53.2*; CYP2C19 activ: 0.5

How did CCCn1c(NCc2cccc(OC)c2OC)nc2ccccc21 do in these assays?
CYP2C9 inh: -1.1; Ecoli WT expand: 4.0; CYP2C9 act: 1; CYP2C19 inhib: 23.2; tolC growth inh: -9.9; CYP2C19 activ: 0.8

How did Cc1ccc(CC(=O)NCC(C)C)cc1 do in these assays?
CYP2C9 inh: 15.3; Ecoli WT expand: 0.0; CYP2C9 act: 0.8; CYP2C19 inhib: 79.3*; tolC growth inh: -9.8; CYP2C19 activ: 0.2

How did CC(Sc1nc(N2CCOCC2)c2c(c1C#N)CC(C)(C)OC2)C(=O)Nc1ccccc1 (stereo not given) do in these assays?
Ecoli WT expand: -5.0; tolC growth inh: -9.9

Results for COc1nc(NS(=O)(=O)c2ccc(C)cc2)nc(C)c1Cl ?
CYP2C9 inh: 71.0*; Ecoli WT expand: -1.0; CYP2C9 act: 0.3; CYP2C19 inhib: 68.0*; tolC growth inh: -3.6; CYP2C19 activ: 0.3

What do the screens show for `CCn1cc(S(=O)(=O)CC(=O)NC2CCCCC2)c2ccccc21`?
CYP2C9 inh: 2.9; Ecoli WT expand: -3.0; CYP2C9 act: 1; CYP2C19 inhib: 31.7; tolC growth inh: -1.3; CYP2C19 activ: 0.7

Results for COCC(=O)Nc1ccc(S(=O)(=O)NCCc2ccccc2)cc1 ?
CYP2C9 inh: 69.0*; Ecoli WT expand: 13.0; CYP2C9 act: 0.3; CYP2C19 inhib: 95.1*; tolC growth inh: -1.2; CYP2C19 activ: 0

How did Cn1c(NCc2c(O)ccc3ccccc23)nc2ccccc21 do in these assays?
CYP2C9 inh: -6.4; Ecoli WT expand: 8.0; CYP2C9 act: 1.1; CYP2C19 inhib: 3.1; CYP2C19 activ: 1

Results for Cc1ccc(S(=O)(=O)Cc2ccc(C(=O)NCCCN3CCCC3=O)o2)cc1 ?
CYP2C9 inh: 23.3; Ecoli WT expand: -6.0; CYP2C9 act: 0.8; CYP2C19 inhib: 2.5; tolC growth inh: -8.2; CYP2C19 activ: 1

How did COC(=O)C(CCCCN1C(=O)C2C3C=CC(C3)C2C1=O)N1C(=O)C2C3C=CC(C3)C2C1=O (stereo not given) do in these assays?
CYP2C9 inh: 59.1*; Ecoli WT expand: 6.0; CYP2C9 act: 0.4; CYP2C19 inhib: 46.9; tolC growth inh: 8.7; CYP2C19 activ: 0.5

How did O=C(C1CC(c2ccc(F)cc2)=NO1)N1CCc2ccccc2C1 (stereo not given) do in these assays?
CYP2C9 inh: 16.3; Ecoli WT expand: -6.0; CYP2C9 act: 0.8; CYP2C19 inhib: 62.9*; tolC growth inh: 4.2; CYP2C19 activ: 0.4

Results for O=C(Nc1nc(-c2ccccc2)cs1)c1cccs1 ?
CYP2C9 inh: 34.0; Ecoli WT expand: -8.0; CYP2C9 act: 0.7; CYP2C19 inhib: 15.0; tolC growth inh: 98.4*; CYP2C19 activ: 0.8

How did N#Cc1cnc(SCCc2ccccc2)nc1N do in these assays?
CYP2C9 inh: 12.8; Ecoli WT expand: 6.0; CYP2C9 act: 0.9; CYP2C19 inhib: 49.4; tolC growth inh: 4.7; CYP2C19 activ: 0.5

What do the screens show for `CCOC(=O)N1CCC(Nc2ncnc3c2cnn3-c2ccc(C)cc2C)CC1`?
CYP2C9 inh: 57.7*; Ecoli WT expand: 0.0; CYP2C9 act: 0.4; CYP2C19 inhib: 43.7; tolC growth inh: 14.1; CYP2C19 activ: 0.6

What do the screens show for `COc1ccc(OC)c(C(=O)CN2C(=O)NC(C)(c3ccccc3)C2=O)c1` (stereo not given)?
CYP2C9 inh: -96.5; Ecoli WT expand: -5.0; CYP2C9 act: 2*; CYP2C19 inhib: 98.8*; tolC growth inh: -6.6; CYP2C19 activ: 0

Results for CCOc1cc(N2CCOCC2)c(OCC)cc1NC(=O)COC(=O)c1cc(C)oc1C ?
CYP2C9 inh: 17.2; Ecoli WT expand: -17.0; CYP2C9 act: 0.8; CYP2C19 inhib: 23.6; tolC growth inh: -8.4; CYP2C19 activ: 0.8

How did Cc1c(CCO)c(=O)n(C)n1C(=O)c1ccc(Cl)cc1 do in these assays?
CYP2C9 inh: 4.4; Ecoli WT expand: 4.0; CYP2C9 act: 1; CYP2C19 inhib: 55.8*; CYP2C19 activ: 0.4

Results for N[C@@H](Cc1ccccc1)c1nnc(SCc2ccccc2F)o1 ?
Ecoli WT expand: 16.0; tolC growth inh: 0.1
